Hits are enriched below; roughly 0.83% of the tested compounds scored in any of these assays.
RGS16-Gao HTS = RGS16-Galphao interaction regulator (human); O15492+P09471; bead-based flow cytometry RGS16-Galphao binding, fluorescence; actives lie on both sides; binding response (% of control), % at 10 µM; 220,000 compounds, 0.38% hits;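 note: Galphao activated by GDP with aluminum fluoride before binding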
RGS8-Gao reg = modulates binding of RGS8 to human Galphao. multiplexed bead flow cytometry; actives lie on both sides. response (percent of control binding), % at 10 µM. P09471. 220,000 compounds, 0.34% hits. AID 1423; in the data active = response below about 60% or above about 140%; inactive = in between;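 note: Galphao activated as the GDP aluminium fluoride complex binding bead-coupled RGS8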
RGS4-Gao reg = modulates binding of RGS4 to human Galphao; P09471; Multiplexed bead flow cytometry; actives lie on both sides; binding response (% of control), % at 10 µM; 220,000 compounds, 0.33% hits; in the data active = binding response below about 49% or above about 150%; inactive = in between;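 note: fluorescent Galphao activated with aluminum fluoride binding bead-coupled RGS4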
ABCG2 inh = human ABCG2 inhibition, ABCB1 as counter-screen; Q9UNQ0; IgMXP3 cells, JC-1 efflux, flow cytometry; inhibition, % at 6.6 µM; 190,000 compounds, 0.1% hits; AID 1325;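 active = inhibition above 80%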;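 note: 0% = DMSO and 100% = nicardipine control wells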
Target sequence (Q9UNQ0 whole entry, looked up): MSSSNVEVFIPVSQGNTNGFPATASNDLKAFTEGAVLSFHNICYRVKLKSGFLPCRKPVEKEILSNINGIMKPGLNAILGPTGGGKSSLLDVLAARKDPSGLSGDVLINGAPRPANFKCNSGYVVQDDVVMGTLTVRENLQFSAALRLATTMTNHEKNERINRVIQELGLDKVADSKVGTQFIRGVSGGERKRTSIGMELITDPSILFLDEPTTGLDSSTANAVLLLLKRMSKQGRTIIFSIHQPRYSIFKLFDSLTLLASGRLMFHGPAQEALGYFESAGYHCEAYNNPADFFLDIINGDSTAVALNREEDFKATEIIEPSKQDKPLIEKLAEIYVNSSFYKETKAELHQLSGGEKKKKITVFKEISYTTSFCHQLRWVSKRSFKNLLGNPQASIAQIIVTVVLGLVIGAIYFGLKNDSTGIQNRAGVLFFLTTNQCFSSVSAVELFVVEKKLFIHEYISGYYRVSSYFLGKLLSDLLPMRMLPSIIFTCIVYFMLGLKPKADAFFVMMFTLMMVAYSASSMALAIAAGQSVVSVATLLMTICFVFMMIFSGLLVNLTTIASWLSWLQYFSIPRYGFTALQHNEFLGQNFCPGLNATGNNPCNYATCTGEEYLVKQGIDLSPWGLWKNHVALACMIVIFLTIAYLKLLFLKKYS
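Measure – % inhibition of efflux relative to nicardipine and DMSO · Test system – ABCG2 IgMXP3 and barcoded ABCB1 CCRF-Adr cell mix · Control set – nicardipine as high control, DMSO as low control · Compound – one concentration, 6.6 µM final · Signal – flow cytometry of retained JC-1 fluorescence · Timing – 10 min exposure at 25 °C with rotation, no wash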
RGS7-Gao = regulators of human RGS7-Galphao interaction; 220,000 compounds, 0.35% hits; Multiplexed bead flow cytometry, RGS7-Galphao binding; actives lie on both sides; binding response (% of control), % at 10 µM; AID 1439; P09471; in the data active = binding response below about 49% or above about 150%; inconclusive = no clear call, values can overlap the other calls; inactive = in between;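 note: fluorescent Galphao held in activated GDP-AlF4 state binding bead-coupled RGS7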
ABCB1 block = human ABCB1 inhibition, ABCG2 as counter-screen. P08183. CCRF-Adr cells, JC-1 efflux, flow cytometry. inhibition, % at 6.6 µM. 190,000 compounds, 0.067% hits. AID 1326; in the data active = inhibition above about 40%;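 note: 0% = vehicle and 100% = reference inhibitor; higher value means more JC-1 retained so stronger ABCB1 efflux block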
RGS4-Gao HTS = RGS4-Galphao interaction regulator (human). shares compounds with RGS16-Gao HTS. multiplexed bead flow cytometry, RGS–Galpha-o binding. RGS4–Galpha-o binding response, % at 10 µM. 1,600 compounds, 99% hits. AID 1504;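 note: fluorescently labeled Galpha-o bound to GDP with aluminium fluoride binding biotinylated RGS beads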
Biotin-avidin = interferes with biotinylated probe binding to avidin beads. shares compounds with RGS16-Gao HTS. streptavidin beads, fluorescein-biotin binding, flow cytometry. inhibition, % at 10 µM. 1,700 tested, under 10 active. AID 1783;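 active = inhibition above 50%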;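 note: median green fluorescence of gated singlet beads compared with DMSO control wells; 0% = DMSO wells and 100% = complete loss of bead fluorescence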
RGS8-Gao single = confirmation of regulators of human RGS8-Galphao interaction | shares compounds with RGS16-Gao HTS | bead-based flow cytometry RGS8-Galphao binding, fluorescence; actives lie on both sides | binding response (% of control), % at 10 µM | 1,700 compounds, 3% hits | AID 1836; in the data active = binding response below about 72% or above about 130%; inactive = in between;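 note: Galphao activated as GDP AlF4 complex before binding bead RGS8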
RGS7-Gao confirm = RGS7-Galphao interaction regulation, single point confirmation; AID 1837; 1,700 compounds, 7.8% hits; response (percent of control binding), % at 10 µM; shares compounds with RGS16-Gao HTS; bead-based flow cytometry RGS7-Galphao binding; actives lie on both sides; in the data active = response below about 75% or above about 130%; inactive = in between;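 note: fluorescent Galphao activated with GDP and aluminum fluoride binding bead-coupled RGS7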
RGS16-Gao conf = confirmation of regulators of human RGS16-Galphao interaction | bead-based flow cytometry, RGS16-Galphao binding; actives lie on both sides | shares compounds with RGS16-Gao HTS | response (% of control binding), % at 10 µM | 1,700 compounds, 4% hits | AID 1838; in the data active = response below about 74% or above about 130%; inactive = in between;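 note: Galphao activated as the GDP aluminium fluoride complex binding bead-coupled RGS16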
RGS4-Gao single = confirmation of regulators of human RGS4-Galphao interaction. shares compounds with RGS16-Gao HTS. RGS4-Galphao binding, multiplexed bead flow cytometry; actives lie on both sides. 1,700 compounds, 4% hits. binding response (% of control), % at 10 µM; in the data active = binding response below about 74% or above about 130%; inactive = in between
RGS19-Gao conf = RGS19-Galphao interaction regulation, single point confirmation | response (percent of control binding), % at 10 µM | shares compounds with RGS16-Gao HTS | bead-based flow cytometry RGS19-Galphao binding; actives lie on both sides | 1,700 compounds, 5% hits; in the data active = response below about 50% or above about 160%; inactive = in between;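 note: 100% = no compound control and 0% = blank background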
* marks the source's active call; other numbers are inactive results; ? = inconclusive; · = no result shown; [ ] = remark or other dose. Unless noted, the rule behind the calls is not given here.

SMILES	RGS16-Gao HTS	RGS8-Gao reg	RGS4-Gao reg	ABCG2 inh	RGS7-Gao	ABCB1 block	RGS4-Gao HTS	Biotin-avidin	RGS8-Gao single	RGS7-Gao confirm	RGS16-Gao conf	RGS4-Gao single	RGS19-Gao conf
S=C(Nc1ccc(Oc2ccccc2)cc1)NC1CCCCCC1	99	100	100	2	101	0	·	·	·	·	·	·	·
O=C(c1nn2c(C(F)(F)F)cc(-c3ccco3)nc2c1Br)N1CCCc2ccccc21	·	·	·	2	·	1	·	2	105	107	107	108	90
COC(=O)C1=NN(N=O)C2(CC(=O)N(c3cc(C)cc(C)c3)C2=O)C1 (stereo not given)	83	90	85	0	85	0	·	·	·	·	·	·	·
O=C(COC(=O)c1ccc2[nH]c3c(c2c1)CCCC3)Nc1ccc(Cl)cc1Cl	182*[activator]	124	107	-3	103	0	107*	-1	102	98	101	100	99
COCc1cc(C)nc(OCC(=O)N/N=C/c2ccc(O)cc2O)c1C#N	31	55*	55	0	58	0	55*	0	91	83	86	84	96
c1ccc(CSc2nnc(-c3ccco3)n2Cc2ccco2)cc1	102	98	98	4	102	1	·	·	·	·	·	·	·
N=C1/C(=C\c2coc3ccccc3c2=O)C(=O)N=C2SC=CN12	107	103	104	·	?	·	·	·	·	·	·	·	·
CN(C)c1ccnc(SCc2ccccc2Cl)c1C#N	107	102	102	1	104	0	·	·	·	·	·	·	·
COc1ccc(NC(=O)Cn2c(=O)n(-c3ccccc3)c(=O)c3oc4ccccc4c32)c(OC)c1	232*[activator]	126	106	-17	109	0	106*	1	94	87	90	89	96
O=C1C2C3c4ccccc4C(c4ccccc43)C2C(=O)N1c1cccnc1 (stereo not given)	24*	73	88	2	86	0	88*	0	100	102	102	102	97
COc1ccc(OCC(=O)N2CCN(c3nnc(-c4ccc(C)cc4)c4ccccc34)CC2)cc1	100	99	97	·	?	·	·	·	·	·	·	·	·
CCc1cccc(CC)c1NC(=O)C1CC(=O)N(c2ccc3c(c2)OCCO3)C1 (stereo not given)	-578*	107	86	2	88	1	86*	·	·	·	·	·	·
Cc1ccc(S(=O)(=O)Nc2nc(C)c(C(=O)N/N=C/c3ccccc3)s2)cc1	107	105	110	-5	103	0	·	·	·	·	·	·	·
CCCCNC(=O)c1ccc(N2CCC3(CC2)OCCO3)c([N+](=O)[O-])c1	21*	78	94	19	93	·	94*	-2	93	91	93	92	91
O=C1c2ccccc2NC(c2ccc(O)cc2)N1Cc1ccco1 (stereo not given)	101	100	102	5	98	0	·	·	·	·	·	·	·
COc1ccc(CC(=O)O/N=C(\N)Cc2ccc([N+](=O)[O-])cc2)cc1	102	101	101	·	?	·	·	·	·	·	·	·	·
Clc1ccc(Cn2cnc3ccccc32)cc1	105	100	101	0	104	1	·	·	·	·	·	·	·
CCN1c2cccc3cccc(c23)S1(=O)=O	152	131	155*[activator]	0	155*[activator]	0	·	-1	102	104	103	101	100
CCn1c2ccccc2c2cc(NC(=O)CSc3nnnn3-c3ccccc3)ccc21	·	·	·	10	·	0	·	-3	102	100	100	99	86
Cc1ccccc1NC(=O)COC(=O)c1cc(=O)c2ccccc2o1	35	48*	41*	1	37*	0	·	0	104	101	106	103	108
COc1cc2c(cc1OC)CN(CC(=O)NC(=O)NC1CCCCC1)CC2	97	99	98	11	100	3	·	·	·	·	·	·	·
COC(=O)c1ccccc1NS(=O)(=O)c1ccc(NC(C)=O)cc1	137	134	128	-1	151*[activator]	0	128*	2	100	104	101	102	92
Cn1c(COc2ccccc2)nnc1SCC(=O)Nc1ccc2c(c1)OCO2	-21*	77	83	2	85	0	83*	0	97	97	97	98	89
Cc1ccccc1-n1c(SCC(=O)c2c(N)n(C)c(=O)n(C)c2=O)nc2sc3c(c2c1=O)CCCC3	22*	68	88	14	89	8	88*	3	103	106	105	103	93
Cc1noc(C)c1C(=O)NCc1cccs1	·	·	·	0	·	0	·	1	102	101	104	103	106
O=C(Nc1ccc([N+](=O)[O-])cc1)c1cncc(Br)c1	103	102	104	14	?	1	·	·	·	·	·	·	·

Bioassay records: PubChem BioAssay, NMMLSC
